Assay [1] concerns Huh-7. The assay is described as follows: Induction of cell death in human HuH7 cells assessed as DNA fragmentation at cytotoxic IC50 level after 72 hrs by Hoechst 33258 staining based […]. It counts as functional. In short, it runs like this:
(§1)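 Cells were washed in cold PBS, fixed 10 min in cold methanol and stained with Hoechst 33258 at 3 µg/mL for 5 min in the dark. Nuclear condensation and fragmentation were examined by fluorescence microscopy at 40×.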

Assay [2] can be described thus: Cytotoxicity against human HCT116 cells after 72 hrs by SRB assay. Format: functional, cell-based. The note with it: HCT-116, 72 h. In outline:
(§2)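 Cells kept in DMEM with 10% FCS and penicillin/streptomycin at 37°C, 5% CO2. 2000–3000 cells/well were seeded, and medium was refreshed the next day. DMSO solutions were added over 2.5–40 µM with matched DMSO-only controls for 72 h. Cells were then TCA-fixed, stained with 0.4% SRB in 1% acetic acid, solubilized in 10 mM Tris pH 8 and read at 515 nm. Data were normalized to DMSO wells and expressed as mean ±SD.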

Assay [3] can be described thus: Induction of cell cycle arrest in human Mahlavu cells assessed as accumulation at G2/M phase at cytotoxic IC50 level after 48 hrs by propidium iodide staining based FACS method. Format: functional.
Assay [4] is described as follows: Induction of cell cycle arrest in human HuH7 cells assessed as accumulation at G0/G1 phase at cytotoxic IC50 level after 48 hrs by propidium iodide staining based FACS method. It counts as functional, Huh-7. In short, it runs like this:
(§3)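 Huh7 cells were seeded at 150,000–300,000 per 100-mm dish and left 24 h. […] Cells were stained with a propidium iodide-containing cell cycle reagent, and subG1, G0/G1, S and G2/M fractions were scored by flow cytometry.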

Assay [5] can be described thus: Induction of cell cycle arrest in human HuH7 cells assessed as accumulation at S phase at cytotoxic IC50 level after 48 hrs by propidium iodide staining based FACS method. Format: functional, Huh-7. In short, it runs like this:
as §3
For orientation: In flow cytometry, cells or beads pass a laser one at a time.

Assay [6] is described as follows: Induction of cell cycle arrest in human HuH7 cells assessed as accumulation at G2/M phase at cytotoxic IC50 level after 48 hrs by propidium iodide staining based FACS method. It counts as functional, Huh-7. In outline: as §3
For assay [7], the system named is Huh-7. The assay can be described thus: Induction of cell death in human HuH7 cells assessed as nuclear condensation at cytotoxic IC50 level after 72 hrs by Hoechst 33258 staining based […]. Format: functional. In short, it runs like this: as §1
Assay [8] is described as follows: Cytotoxicity against human HuH7 cells after 72 hrs by SRB assay. Format: functional, cell-based. To be noted: Huh-7, 72 h. In short, it runs like this: as §2
Assay [9] has as its system Huh-7. The assay is described as follows: Induction of autophagy in human HuH7 cells assessed as increase in LC3-2 formation at cytotoxic IC50 level after 72 hrs by Western blotting method. It counts as functional, cell-based.
Assay [10] is described as follows: Induction of cell cycle arrest in human Mahlavu cells assessed as accumulation at S phase at cytotoxic IC50 level after 48 hrs by propidium iodide staining based FACS method. It counts as functional.
Assay [11] in a line: Induction of cell cycle arrest in human Mahlavu cells assessed as accumulation at G0/G1 phase at cytotoxic IC50 level after 48 hrs by propidium iodide staining based FACS method. It counts as functional.
The test system of assay [12] is MCF7. The assay can be described thus: Cytotoxicity against human MCF7 cells after 72 hrs by SRB assay. Format: functional, cell-based. The note with it: MCF7, 72 h. In outline: as §2
In assay [13] the test system is Huh-7. The assay can be described thus: Induction of cell death in human HuH7 cells assessed as induction of intracytoplasmic vacuoles at cytotoxic IC50 level after 72 hrs by inverted light microscopy. Format: functional, cell-based. In outline: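 They were viewed under an inverted light microscope at 20× for death morphology, including intracytoplasmic vacuoles.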

Calls of active or inactive are those of the source. The rule behind the calls is not given here.

The IC50 is the point on the concentration scale where inhibition reaches its midpoint. Read a high IC50 as weaker potency in that assay. In the case of `Cc1ccc(-c2cc(C(=O)NCc3cccnc3)nn2-c2ccc3ccccc3n2)cc1`, the result in assay [1], in assay [7], in assay [9] and in assay [13] was Active. Further, the figures for the IC50 in assay [2], in assay [8] and in assay [12] were 11.2 µM, 14.1 µM and 19 µM, respectively. Further, the Activity in assay [3] was 28.5%; in [4], 56.1%; in [5], 10.5%; in assay [6] it was 32.3%; in assay [10], 14%; in assay [11], 56.1%.

As for `Cc1ccc(-c2cc(C(=O)Nc3ccc(Cl)nc3Cl)nn2-c2ccc3ccccc3n2)cc1`, the IC50 was 7.9 µM in [2], 14 µM in [8] and 12.7 µM in [12].

Turning to `Cc1ccc(-c2cc(C(=O)N3CCN(c4cccc(C(F)(F)F)n4)CC3)nn2-c2ccc3ccccc3n2)cc1`, the values for the IC50 in assay [2], in assay [8] and in assay [12] were 9.4 µM, 10.2 µM and 11.4 µM, respectively.

For the compound `Cc1ccc(-c2cc(C(=O)N3CCN(c4ccncc4)CC3)nn2-c2ccc3ccccc3n2)cc1`, the result in [1], in [7], in assay [9] and in assay [13] was Active. In addition, the IC50 in assay [2] was determined as 7.1 µM; in assay [8], 7.8 µM; in assay [12] it was 4.7 µM. For the same compound, the Activity in [3] is 24.4%; in assay [4], 57.2%; in [5], 7.2%; in [6], 33%; in [10] it was 17%; in assay [11] it was 52.9%.

Consider `Cc1ccc(-c2cc(C(=O)N3CCN(c4ccccn4)CC3)nn2-c2ccc3ccccc3n2)cc1`, for which the IC50 in assay [2] turned out to be 5.1 µM; in assay [8] it was 4.8 µM; in assay [12], 12 µM.

For `Cc1ccc(-c2cc(C(=O)Nc3ccncc3)nn2-c2ccc3ccccc3n2)cc1`, the IC50 in assay [2] is 8.1 µM; in assay [8] it was 8 µM; in assay [12], 15.4 µM.

With `Cc1ccc(-c2cc(C(=O)N3CCN(c4ncc(C(F)(F)F)cc4Cl)CC3)nn2-c2ccc3ccccc3n2)cc1`, the IC50 in [2] was determined as 13.3 µM; in assay [8], 8 µM; in [12], 48 µM.

For `COc1ncccc1NC(=O)c1cc(-c2ccc(C)cc2)n(-c2ccc3ccccc3n2)n1`, the IC50 in assay [2] was 15.7 µM; in [8] it was 7.9 µM; in assay [12], 30.2 µM.

For `Cc1ccc(-c2cc(C(=O)N3CCN(c4ncccc4C#N)CC3)nn2-c2ccc3ccccc3n2)cc1`, the IC50 in assay [2] was 39.4 µM; in assay [8], 21.5 µM; in assay [12] it was 79.5 µM.

As to `Cc1ccc(-c2cc(C(=O)N3CCN(c4ncccc4C(F)(F)F)CC3)nn2-c2ccc3ccccc3n2)cc1`, the IC50 in assay [2] is 9.7 µM; in assay [8], 12.7 µM; in [12] it was 5.8 µM.

`Cc1ccc(-c2cc(C(=O)Nc3ncc(Br)cc3Br)nn2-c2ccc3ccccc3n2)cc1`: the IC50 was found to be 9.6 µM in assay [2], 11.5 µM in assay [8] and 16.9 µM in assay [12].

As to `Cc1ccc(-c2cc(C(=O)Nc3ccncc3Br)nn2-c2ccc3ccccc3n2)cc1`, the concentration for half-maximal inhibition (IC50) was found to be 15.5 µM in assay [2], 13.1 µM in assay [8] and 11 µM in [12].

`Cc1ccc(-c2cc(C(=O)N3CCN(c4ccc(C(F)(F)F)cn4)CC3)nn2-c2ccc3ccccc3n2)cc1`: the figures for the IC50 in assay [2], in assay [8] and in assay [12] were 17 µM, 20.9 µM and 44.7 µM, respectively.

Consider `Cc1ccc(-c2cc(C(=O)N3CCN(c4c(Cl)cncc4Cl)CC3)nn2-c2ccc3ccccc3n2)cc1`, for which the IC50 in [2] came to 4.8 µM; in assay [8], 4.6 µM; in assay [12], 9.7 µM.

Consider `CC[C@@]1(O)C(=O)OCc2c1cc1n(c2=O)Cc2cc3ccccc3nc2-1` [CAMPTOTHECIN], for which the IC50 was determined as 0.00015 µM in assay [2], 0.004 µM in assay [8] and 0.0006 µM in [12].

The values are drawn from ChEMBL document CHEMBL3351385, “Synthesis and preliminary mechanistic evaluation of 5-(p-tolyl)-1-(quinolin-2-yl)pyrazole-3-carboxylic acid amides with potent antiproliferative activity on human cancer cell lines” (Eur J Med Chem, 2014).
